From ChEMBL document CHEMBL1141138, “A novel immunostimulator, N-[alpha-O-benzyl-N-(acetylmuramyl)-L-alanyl-D-isoglutaminyl]-N6-trans-(m-nitrocinnamoyl)-L-lysine, and its adjuvancy on the hepatitis B surface antigen” (J Med Chem, 2005)
“And” between values parts separate entries of the source, which are not always exact repeats. Identical values can stand only once.

Experiments:
P815 [1] = assay: In vitro stimulatory effect on specific release of allogenic CTL cytotoxicity on P815 cells mediated by BMDC in presence of LPS; assay type: functional, Mus musculus
Procedure, shortened: (§1)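 BALB/c (H-2d) BMDCs were pretreated with compound ±LPS for 24 h, then cocultured in quadruplicate with C57BL/6J (H-2b) splenocytes. Effectors harvested on day 6 were set to 5 × 10^5 cells and incubated with 1 × 10^4 P815 (H-2d) targets for 5 h. LDH release was read at OD450. Specific release = (E−S)/(M−S)×100; maximum release used 1% Triton X-100.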

P815 [2] = assay: In vitro stimulatory effect on specific release of allogenic CTL cytotoxicity on P815 cells mediated by BMDC in absence of LPS; assay type: functional, Mus musculus; procedure, shortened: as §1
Mus musculus [3] = organism: Mus musculus; assay: Effect of compound (10e-6 mol/L) on rate of proliferation of murine splenocytes in absence of concanavalin A compared to control; assay type: functional
Procedure, shortened: (§2)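 Normal murine splenocytes were exposed to compound with or without concanavalin A (2 μg/mL) for 72 h. Proliferation was read by MTT as OD570. Increased rate (%) was taken versus the matching control without or with ConA. Mean ± SD.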

P388 = assay: Increased inhibitory ratio against P388 mice tumor cells compared to control; assay type: functional, Mus musculus
Procedure, shortened: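 Thioglycollate-elicited peritoneal macrophages from C57BL/6J mice (harvested 3 days after ip TG) were coincubated with P388 leukemia cells and compound for 72 h. P388 with compound alone served as the toxicity control. Surviving tumor cells were read by MTT at 570 nm, reference 630 nm. The inhibitory ratio was taken versus control.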

P815 [4] = assay: In vitro stimulatory effect on increased rate of allogenic CTL cytotoxicity on P815 cells mediated by BMDC in absence of LPS; assay type: functional, Mus musculus; procedure, shortened: as §1
P815 [5] = assay: In vitro stimulatory effect on increased rate of allogenic CTL cytotoxicity on P815 cells mediated by BMDC in presence of LPS; assay type: functional, Mus musculus; procedure, shortened: as §1
Mus musculus [6] = organism: Mus musculus; assay: Effect of compound (10e-6 mol/L) on rate of proliferation of murine splenocytes in presence of concanavalin A compared to control; assay type: functional; procedure, shortened: as §2
[7] = Effect of compound (10e-6 mol/L) on secretion of Interleukin-12 treated with bone marrow-derived dendritic cells in presence of lipopolysaccharide; assay type: functional, Mus musculus
Procedure, shortened: (§3)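 BMDCs came from BALB/c bone marrow adherent cells grown with IL-4 and GM-CSF (10 ng/mL each); half the medium was renewed every other day. On day 5 cells were preincubated with compound for 30 min, then held ±LPS (1.0 μg/mL) for 48 h. Supernatant IL-2 and IL-12 (pg/mL) were measured by sandwich ELISA. Detection limits were 15.0 and 7.8 pg/mL.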

[8] = Effect of compound (10e-7 mol/L) on secretion of Interleukin-12 treated with bone marrow-derived dendritic cells in absence of lipopolysaccharide; assay type: functional, Mus musculus; procedure, shortened: as §3
Mus musculus [9] = assay: Effect (2.0 mg/kg/day*7 days, i.v.) on cyclophosphamide (CY, i.p.) treated mice (immunosuppressed animal model) assessed by CD4+/CD8+ ratio in peripheral blood mononuclear cells; assay type: functional
[10] = In vivo toxicity (500 mg/kg) is assessed as increase in mass index of mice spleen cells relative to control (56.4+/-11.5); assay type: organism-based; details: mouse
[11] = Effect of compound (10e-6 mol/L) on secretion of Interleukin-2 treated with bone marrow-derived dendritic cells in presence of lipopolysaccharide; assay type: functional, Mus musculus; procedure, shortened: as §3
[12] = In vivo toxicity (100 mg/kg) is assessed as increase in mass index of mice thymus cells relative to control (44.1+/-5.13); assay type: organism-based; details: mouse
Mus musculus [13] = organism: Mus musculus; assay: Effect of compound (10e-9 mol/L) on rate of proliferation of murine splenocytes in presence of concanavalin A compared to control; assay type: functional; procedure, shortened: as §2
[14] = Effect of compound (10e-6 mol/L) on secretion of Interleukin-2 treated with bone marrow-derived dendritic cells in absence of lipopolysaccharide; assay type: functional, Mus musculus; procedure, shortened: as §3
Mus musculus [15] = assay: Effect (10 mg/kg/day*7 days, i.v.) on cyclophosphamide (CY, i.p.) treated mice (immunosuppressed animal model) assessed by CD4+/CD8+ ratio in peripheral blood mononuclear cells; assay type: functional
Procedure, shortened: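 Male C57BL/6J mice given cyclophosphamide 30 (mg/kg)/day ip for 5 consecutive days, then randomized and dosed iv for 7 consecutive days. PBMCs collected on day 8; ratio of CD3+CD4+ to CD3+CD8+ T cells measured by flow cytometry (CD4-FITC, PE anti-CD8 staining). n = 3.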

Mus musculus [16] = assay: Effect (0.5 mg/kg/day*7 days, i.v.) on cyclophosphamide (CY, i.p.) treated mice (immunosuppressed animal model) assessed by CD4+/CD8+ ratio in peripheral blood mononuclear cells; assay type: functional
[17] = In vivo toxicity (100 mg/kg) is assessed as mass index in mice spleen cells; assay type: organism-based; details: mouse
[18] = In vivo toxicity (100 mg/kg) is assessed as increase in mass index of mice spleen cells relative to control (56.4+/-11.5); assay type: organism-based; details: mouse
Mus musculus [19] = organism: Mus musculus; assay: Effect of compound (10e-7 mol/L) on rate of proliferation of murine splenocytes in absence of concanavalin A compared to control; assay type: functional; procedure, shortened: as §2
[20] = Effect of compound (10e-7 mol/L) on secretion of Interleukin-2 treated with bone marrow-derived dendritic cells in presence of lipopolysaccharide; assay type: functional, Mus musculus; procedure, shortened: as §3
Mus musculus [21] = organism: Mus musculus; assay: Effect of compound (10e-8 mol/L) on rate of proliferation of murine splenocytes in presence of concanavalin A compared to control; assay type: functional; procedure, shortened: as §2
[22] = Effect of compound (10e-8 mol/L) on secretion of Interleukin-12 treated with bone marrow-derived dendritic cells in absence of lipopolysaccharide; assay type: functional, Mus musculus; procedure, shortened: as §3
[23] = Effect of compound (10e-9 mol/L) on secretion of Interleukin-12 treated with bone marrow-derived dendritic cells in presence of lipopolysaccharide; assay type: functional, Mus musculus; procedure, shortened: as §3
[24] = Effect of compound (10e-7 mol/L) on secretion of Interleukin-2 treated with bone marrow-derived dendritic cells in absence of lipopolysaccharide; assay type: functional, Mus musculus; procedure, shortened: as §3
[25] = In vivo toxicity (500 mg/kg) is assessed as mass index in mice thymus cells; assay type: organism-based; details: mouse
[26] = Effect of compound (10e-7 mol/L) on secretion of Interleukin-12 treated with bone marrow-derived dendritic cells in presence of lipopolysaccharide; assay type: functional, Mus musculus; procedure, shortened: as §3
Mus musculus [27] = organism: Mus musculus; assay: Effect of compound (10e-8 mol/L) on rate of proliferation of murine splenocytes in absence of concanavalin A compared to control; assay type: functional; procedure, shortened: as §2
[28] = In vivo toxicity (100 mg/kg) is assessed as mass index in mice thymus cells; assay type: organism-based; details: mouse
[29] = Effect of compound (10e-6 mol/L) on secretion of Interleukin-12 treated with bone marrow-derived dendritic cells in absence of lipopolysaccharide; assay type: functional, Mus musculus; procedure, shortened: as §3
[30] = Effect of compound (10e-8 mol/L) on secretion of Interleukin-12 treated with bone marrow-derived dendritic cells in presence of lipopolysaccharide; assay type: functional, Mus musculus; procedure, shortened: as §3
[31] = In vivo toxicity (500 mg/kg) is assessed as mass index in mice spleen cells; assay type: organism-based; details: mouse
Mus musculus [32] = organism: Mus musculus; assay: Effect of compound (10e-7 mol/L) on rate of proliferation of murine splenocytes in presence of concanavalin A compared to control; assay type: functional; procedure, shortened: as §2
Mus musculus [33] = organism: Mus musculus; assay: Effect of compound (10e-9 mol/L) on rate of proliferation of murine splenocytes in absence of concanavalin A compared to control; assay type: functional; procedure, shortened: as §2
[34] = Effect of compound (10e-8 mol/L) on secretion of Interleukin-2 treated with bone marrow-derived dendritic cells in absence of lipopolysaccharide; assay type: functional, Mus musculus; procedure, shortened: as §3
[35] = Effect of compound (10e-9 mol/L) on secretion of Interleukin-2 treated with bone marrow-derived dendritic cells in presence of lipopolysaccharide; assay type: functional, Mus musculus; procedure, shortened: as §3
[36] = Effect of compound (10e-8 mol/L) on secretion of Interleukin-2 treated with bone marrow-derived dendritic cells in presence of lipopolysaccharide; assay type: functional, Mus musculus; procedure, shortened: as §3

With `CCCCCCCCCCCCCCCCCC(=O)NCCCC[C@H](NC(=O)CC[C@@H](NC(=O)[C@H](C)NC(=O)[C@@H](C)O[C@H]1[C@H](O)[C@@H](CO)OC(O)[C@@H]1NC(C)=O)C(N)=O)C(=O)O` (stereo partly drawn) [ROMURTIDE] the Release (P815 [1]) was 30.7%, the Release (P815 [2]) was 31.7% and the Increase (Mus musculus [3]) was 122%. For the same molecule, the IR (P388) was 45%, the Increase (P815 [4]) was 187% and the Increase (P815 [5]) was 45%. For the same molecule, the Increase (Mus musculus [6]) was 67%.

In the case of `CC(=O)N[C@H]1[C@@H](OCc2ccccc2)O[C@H](CO)[C@@H](O)[C@@H]1O[C@H](C)C(=O)N[C@@H](C)C(=O)N[C@H](CCC(=O)N[C@@H](CCCCNC(=O)/C=C/c1cccc([N+](=O)[O-])c1)C(N)=O)C(N)=O`, the Activity [7] is reported as 988 pg/mL, the Activity [8] is reported as 786 pg/mL and the Release (P815 [1]) is reported as 35.7% and 31.3% and 28.5% and 23.8%. It also gave a Ratio (Mus musculus [9]) of 4.14, a Mass index [10] of 53% and an Activity [11] of 132 pg/mL. For the same molecule, the Mass index [12] was -1.4% and -2.8%, the Increase (Mus musculus [13]) was 7.8% and the Activity [14] was 103 pg/mL. The Ratio (Mus musculus [15]) was 4.47, the Ratio (Mus musculus [16]) was 3.18 and the Mass index [17] was 59.9 mg/10g body weight. The Mass index [18] was 6%, the Increase (Mus musculus [19]) was 75% and the Activity [20] was 117 pg/mL. The Increase (Mus musculus [21]) was 15%, the Activity [22] was 725 pg/mL and the Increase (Mus musculus [3]) was 191%. It also gave an IR (P388) of 71%, an Activity [23] of 800 pg/mL and an Activity [24] of 76 pg/mL. It also gave a Mass index [25] of 43.5 mg/10g body weight, an Activity [26] of 838 pg/mL and an Increase (Mus musculus [27]) of 27.3%. For the same molecule, the Mass index [28] was 42.8 mg/10g body weight, the Activity [29] was 918 pg/mL and the Increase (P815 [5]) was 82% and 49% and 28%. It also gave an Increase (Mus musculus [6]) of 82%, an Activity [30] of 819 pg/mL and a Mass index [31] of 86.1 mg/10g body weight. It also gave an Increase (Mus musculus [32]) of 38%, an Increase (Mus musculus [33]) of 5.41% and an Activity [34] of 60 pg/mL. For the same molecule, the Activity [35] was 94.8 pg/mL and the Activity [36] was 107 pg/mL.

Work on `O=P1(N(CCCl)CCCl)NCCCO1` (stereo not drawn) [CYCLOPHOSPHAMIDE ANHYDROUS] yielded a Ratio (Mus musculus [15]) of 2.4.
